# Assay results pooled from the literature.
# Compare with care: the assays were run in different laboratories.
# Target: Mitogen-activated protein kinase 3 (MAPK3, Homo sapiens, UniProt P27361)
SMILES,test,setting,remaining binding [%]
c1cncc(-c2cccc(Nc3nccc(NC4CCCCC4)n3)c2)c1,"binding, competition with immobilised ligand",10 µM,100
C[C@@H]1CN(c2ccc3ncc(-c4ccc5[nH]nc(C6CC6)c5c4)n3n2)C[C@H](C)O1,"binding, competition with immobilised ligand",0.5 µM,100
C[C@@H](c1cccc(C#N)c1)n1cc(Cl)cc(C(N)=O)c1=N,"cell-free assay, competition with immobilised ligand",1 µM,100
C[C@H]1CCN(c2nccc(-c3cnn4ncccc34)n2)C1,binding,1 µM,83
COCCOc1nc(-c2ccc(Cl)nc2)nc2c1CN(C(=O)c1ncn3ccccc13)CC2,"cell-free assay, competition with immobilised ligand",0.1 µM,89
C[C@@H](c1ccc(-n2cnc3c(N)ncnc32)cc1)N1CCc2nn(C)c(Cc3ccccc3)c2C1=O,"binding, competition with immobilised ligand",0.1 µM,100
O=C(O)[C@@H]1[C@@H](Cn2nnc3ccccc3c2=O)CC[C@H]1C(=O)c1ccc(OCCC2CCOCC2)cc1,"cell-free assay, competition with immobilised ligand",1 µM,100
O=C(NCCCN1CCOCC1)c1ccc(Nc2nccc(-c3cc4ccccc4s3)n2)cc1,"binding, competition with immobilised ligand",1 µM,100
F[C@@H]1CCN(c2nccc(-c3cnn4ncccc34)n2)C1,binding,1 µM,85
Nc1ncc2c(n1)-c1c([nH]c3ccc(C#CC4CC4)cc13)CCCC2,"binding, competition with immobilised ligand",1 µM,100
CO[C@@H](C)c1c(Nc2ccc([C@H](N(C)C(=O)C3CCS(=O)(=O)CC3)C(F)(F)F)cc2)cnc2cc(Cl)nn12,"cell-free assay, competition with immobilised ligand",1 µM,100
N[C@@H]1CCN(c2nccc(-c3cnn4ncccc34)n2)C1,binding,1 µM,91
COc1cnc(Nc2cccc(S(N)(=O)=O)c2)nc1N1CCN(c2ccccc2)C(=O)C1,"binding, competition with immobilised ligand",1 µM,100
O=C(NCCCN1CCOCC1)c1ccc(Nc2ncc(Cl)c(-c3ccc(Cl)s3)n2)cc1,"binding, competition with immobilised ligand",1 µM,100
CC1CCCN1c1nccc(-c2cnn3ncccc23)n1 (stereo not shown),binding,1 µM,86
O=C(c1ccc(Nc2ncc(Cl)c(-c3cc4ccccc4s3)n2)cc1)N1CCC(N2CCCC2)CC1,"binding, competition with immobilised ligand",1 µM,97
CN(C)c1nccc(-c2cnc3ncccn23)n1,binding,1 µM,100
c1ccc(N2CCN(Cc3nc4ccccc4[nH]3)CC2)nc1,"binding, competition with immobilised ligand",1 µM,100
COc1ncc2cc3ccccc3nc2c1C#N,"cell-free assay, competition with immobilised ligand",5 µM,93
CN([C@@H]1CCc2c(CC(=O)O)c3cc(S(C)(=O)=O)ccc3n2C1)S(=O)(=O)c1ccc(F)cc1,"cell-free assay, competition with immobilised ligand",1 µM,92
CN(CCCC(F)(F)F)c1nccc(-c2cnn3ncccc23)n1,binding,1 µM,97
COc1cccc(CNC(=O)c2nc3scc(COCc4ccc(C(=O)O)cc4)c3c(=O)[nH]2)c1,"cell-free assay, competition with immobilised ligand",1 µM,100
O=C(Nc1c[nH]nc1C(=O)NC1CCNCC1)c1cc(F)cc(F)c1,"binding, competition with immobilised ligand",1 µM,100
CN(C)c1nccc(-c2cnn3ncccc23)n1,binding,1 µM,100
CC(=O)C1=C(C)N(c2cccc(C(F)(F)F)c2)C(=O)N[C@@H]1c1ccc(C#N)nc1,"cell-free assay, competition with immobilised ligand",1 µM,97.1
